The subject of series [1] is Toxoplasma gondii. The experiment in a line: Antiparasitic activity against Toxoplasma gondii infected in HFF after 24 hrs by [3H]uracil incorporation assay. The series is classed as functional. The method, boiled down:
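Human foreskin fibroblasts were infected with T. gondii tachyzoites and given 1 h to invade before inhibitors were added. Cultures ran 3 days, then 3H-uracil was added for a further day. Parasite growth was read as uracil incorporation by liquid scintillation counting. MIC50 and MIC90 are the concentrations giving 50% and 90% growth inhibition. There were 6 replicate samples per group.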

Series [2] relates to HFF. The experiment in a line: Toxicity to HFF at highest concentration. The series is classed as cell-based. The conditions noted are these: human. Summed up:
(§1)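 Host-cell toxicity was tested on non-confluent fibroblast monolayers by 3H-thymidine incorporation, alongside visual inspection of monolayer integrity. Testing ran simultaneously with the parasite inhibition assay, and the highest concentration tested was scored.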

Series [3] has as its system HFF. Put plainly: Toxicity to HFF. The conditions noted are these: human. The series is classed as cell-based. The method, boiled down:
as §1

The structures appear in SMILES notation. Values after ≈ are worked out from the molar mass of the structure shown.

Usually MIC50 stands for the lowest concentration that inhibits either 50% of growth or 50% of the strains tested, depending on the study. Low values mean greater potency, high ones weaker potency. The term MIC90 denotes the lowest concentration that inhibits either 90% of growth or 90% of the strains tested, depending on the study. A low value points to higher susceptibility. On to `CCCc1cc(O)c(Oc2ccc(C(=O)O)cc2Cl)c(O)c1`, for which, in series [1], the MIC50 was > 24 µM and the MIC90 was > 24 µM. Further, the Activity entry in series [2] is given as “Non-toxic”.

In the case of `Oc1ccc(Oc2ccccc2)c(O)c1`, the MIC50 in series [1] is > 6 µM. Besides, the MIC90 in series [1] is > 6 µM. Further, the values for the Activity entry in series [2] and in series [3] were “Non-toxic” and 6 µM, respectively.

Turning to `Nc1ccc(/C=C/C(=O)NCc2ccccc2N)cn1`, in series [1], the MIC50 is > 6 µM and the MIC90 was > 6 µM. In series [2], the Activity result is listed as “Non-toxic”. For the same compound, the Activity in series [3] was > 6 µM.

For the compound `CN(Cc1cc2ccccc2n1C)C(=O)/C=C/c1ccc(N)nc1`, in series [1], the MIC50 was > 6 µM and the MIC90 was > 6 µM. In series [2], the Activity entry is listed as “Non-toxic”. In series [3], the Activity was > 6 µM.

Take `CC(C)(C)C(=O)Nc1cc(Cl)ccc1Oc1ccccc1`: in series [1], the MIC50 was > 6 µM and the MIC90 is > 6 µM. The Activity entry in series [2] is listed as “Non-toxic”. Further, in series [3], the Activity was > 6 µM.

With `Oc1ccc(Oc2ccc(O)cc2O)cc1`, in series [1], the MIC50 was > 6 µM and the MIC90 was > 6 µM. Besides, the Activity result in series [2] was “Non-toxic”. Also, the Activity in series [3] came out at 6 µM.

On to `CCCc1ccc(Oc2cccc(CCO)c2)c(O)c1`, for which, in series [1], the MIC50 was > 6 µM and the MIC90 was > 6 µM. Further, the Activity entry in series [2] is “Non-toxic”. In addition, the Activity in series [3] was > 6 µM.

`COc1ccc(NC(=O)/C=C/c2ccc(N)nc2)cc1`: in series [1], the MIC50 is > 6 µM and the MIC90 is > 6 µM. For the same compound, the Activity entry in series [2] is recorded as “Non-toxic”. Also, the Activity in series [3] was > 6 µM.

Take `COc1ccc(NC(=O)COc2ccc([N+](=O)[O-])cc2)cc1`: in series [1], the MIC50 was determined as 23 µM (≈ 6.95 µg/mL) and the MIC90 was > 24 µM.

With `NC(=O)c1ccc(Cn2ccc(OCc3ccccc3)cc2=O)c(Cl)c1`, in series [1], the MIC50 was > 24 µM and the MIC90 is > 24 µM.

Take `O=C(c1ccc([N+](=O)[O-])cc1)n1c(=O)[nH]c2ccccc21`: in series [1], the MIC50 was > 24 µM and the MIC90 is > 24 µM.

In series [1], `Oc1cc(Cl)ccc1Oc1ccc(-c2ccccc2)cc1` yielded an MIC50 of 6 µM (≈ 1.78 µg/mL) and an MIC90 of 20 µM (≈ 5.94 µg/mL). In series [2], the Activity entry is listed as “Non-toxic”.

As to `O=c1[nH]c2ccccc2n1Cc1ccc([N+](=O)[O-])cc1`, in series [1], the MIC50 was 20 µM (≈ 5.39 µg/mL) and the MIC90 is > 24 µM.

For the compound `CC(=O)Nc1ccc(Oc2ccc(Cl)cc2O)cc1`, in series [1], the MIC50 was > 24 µM and the MIC90 was > 24 µM.

For `O=C(O)c1ccc(Cn2ccc(OCc3ccccc3)cc2=O)c(Cl)c1`, in series [1], the MIC50 is > 24 µM and the MIC90 was > 24 µM.

For `Oc1cc(Cl)ccc1Oc1ccc(Cl)cc1Cl` [TRICLOSAN], in series [1], the MIC50 was determined as 5 µM (≈ 1.45 µg/mL) and the MIC90 was > 6 µM. Besides, the Activity in series [3] is > 6 µM.

As for `CCCc1cc(O)c(Oc2ccc(-c3nn[nH]n3)cc2)c(O)c1`, in series [1], the MIC50 was > 24 µM and the MIC90 was > 24 µM. For the same compound, the Activity result in series [2] was “Non-toxic”.

Consider `O=c1[nH]c2ccccc2n1S(=O)(=O)c1ccc([N+](=O)[O-])cc1`, for which, in series [1], the MIC50 is > 24 µM and the MIC90 was > 24 µM.

With `O=c1[nH]c2ccccc2n1-c1ccc([N+](=O)[O-])c(Cl)c1`, in series [1], the MIC50 is > 24 µM and the MIC90 is > 24 µM.

As to `Nc1ccccc1CNC(=O)COc1ccc([N+](=O)[O-])cc1`, in series [1], the MIC50 is > 24 µM and the MIC90 was > 24 µM.

In series [1], `CCOC(=O)C(C)OC(=O)c1cc(Oc2ccc(C(F)(F)F)cc2Cl)ccc1[N+](=O)[O-]` (stereo not given) [LACTOFEN] gave an MIC50 of 16 µM (≈ 7.39 µg/mL) and an MIC90 of 23 µM (≈ 10.6 µg/mL). Further, the Activity entry in series [2] is “Non-toxic”.

As to `CC(=O)Nc1ccccc1Oc1ccc(Cl)cc1O`, in series [1], the MIC50 was > 24 µM and the MIC90 is > 24 µM.

As to `CC(=O)Nc1ccc(Oc2ccc(Cl)cc2O)cn1`, in series [1], the MIC50 was > 24 µM and the MIC90 is > 24 µM.
